Laboratory results reported in ChEMBL document CHEMBL3046830, “Isolation and identification of secondary metabolites of Clitocybe nuda responsible for inhibition of zoospore germination of Phytophthora capsici” (2012).
The source made the active and inactive calls. The rule behind the calls is not given here.

Legend:
Assay type in all cases: functional
[1] = test system: Phytophthora capsici; experiment: Antimicrobial activity against Phytophthora capsici PCM81 assessed as inhibition of zoospore germination at 500 mg/L at 24 degC for 8 hr; details: for inhibition at 500 µg/mL: PCM81, 8 h
Method in brief: (§1)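 P. capsici PCM81 sporangia grown 5 days on 10% V8 agar at 24 °C under a 12 h light–dark cycle. Zoospores released in sterile water for 1 day at 24 °C, then chilled at 4 °C for 1 h. The suspension is mixed 1:1 with the sample in a cavity slide and kept moist; a distilled-water mix is the control. Germination is scored after 8 h at 24 °C, counting 100 spores × 4 replicates, with the experiment run twice and analysed by Duncan's test.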

[2] = test system: Phytophthora capsici; experiment: Antimicrobial activity against Phytophthora capsici PCM81 assessed as zoospore germination at 100 ppm at 24 degC for 8 hr; method in brief: as §1
[3] = test system: Phytophthora capsici; experiment: Antimicrobial activity against Phytophthora capsici PCM81 assessed as zoospore germination at 500 ppm at 24 degC for 8 hr; method in brief: as §1
[4] = test system: Phytophthora capsici; experiment: Antimicrobial activity against Phytophthora capsici PCM81 assessed as zoospore germination at 1000 ppm at 24 degC for 8 hr; method in brief: as §1

Row | Structure (SMILES) | inhibition [1] | Activity [2] | Activity [3] | Activity [4] | inhibition at 500 µg/mL [1]
1 | O=Cc1c[nH]c2ccccc12 [3-FORMYLINDOLE] | Active | 57% | 0% | 0% | –
2 | COCC1=C(C)C(=O)C=C(OC)C1=O | – | 65% | 3% | 0% | 97%
3 | O=CC1=CC=C(O)OC1 | – | 77% | 14.5% | 0% | 86%
